Data: ChEMBL document CHEMBL2203116, “Synthesis and evaluation of novel carbon-11 labeled oxopurine analogues for positron emission tomography imaging of translocator protein (18 kDa) in peripheral organs” (J Med Chem, 2011)

Tests used:
Type in all cases: ADME, organism-based
Lung = assay: Drug uptake in Sprague-Dawley rat lung at 0.15 nmol, iv pretreated with unlabeled (R)-PK11195 by PET scanning; details: in vivo
How it was run: (§1)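 Male Sprague-Dawley rats (6–8 weeks old), isoflurane-anesthetized, prone. ROIs on lung, heart, kidney, liver, small intestine and cardiac blood pool. Uptake decay-corrected to injection time and expressed as SUV (body-weight normalized). n = 4, mean ± SD.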

Heart [1] = assay: Drug uptake in Sprague-Dawley rat heart at 0.15 nmol, iv pretreated with unlabeled AC-5216 by PET scanning; details: in vivo
How it was run: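 Isoflurane-anesthetized Sprague-Dawley rats underwent 30-min PET after iv [11C]radioligand, with unlabeled blocker given iv 1 min before tracer. Blockers were (R)-PK11195 at 3.0 mg/kg or AC-5216 at 1.0 mg/kg in 300 μL saline with 10% ethanol and 5% polysorbate 80. Regional uptake was decay-corrected SUV (n = 4).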

Liver [2] = assay: Drug uptake in Sprague-Dawley rat liver at 0.15 nmol, iv pretreated with unlabeled AC-5216 measured after 27.5 mins by PET scanning relative to control; details: in vivo
How it was run: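 Male Sprague-Dawley rats, 6-8 weeks, isoflurane-anesthetized. A blocking TSPO ligand (1.0 mg/kg, in 300 μL saline with 10% ethanol and 5% polysorbate 80) was injected 1 min before iv radioligand (16-18 MBq/200 μL). Liver ROI as decay-corrected SUV (injected activity, body weight), 27.5-min value versus controls; n = 4.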

[3] = Metabolic stability in Sprague-Dawley rat heart assessed as unchanged compound at 0.32 nmol, iv after 30 mins by analytical radio- HPLC; details: read-out: Stability
How it was run: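 Rats (n = 3) given radioligand iv (37 MBq/100 μL, 0.32 nmol) and killed at 30 min. Heart and kidney homogenized in ice-cold MeCN/H2O 4/6, centrifuged 15000 rpm for 1 min at 4 °C. Supernatant run on analytical radio-HPLC (C18, MeCN/H2O 4/6). Percent parent = parent peak area over total peak areas, decay-corrected. Mean ± SD.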

[4] = Metabolic stability in Sprague-Dawley rat plasma assessed as unchanged compound at 0.32 nmol, iv after 30 mins by analytical radio- HPLC; details: read-out: Stability
Brain = assay: Biodistribution in LPS-treated Sprague-Dawley rat brain at 0.19 nmol, iv by gamma counting; details: in vivo
How it was run: (§2)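 Male Sprague-Dawley rats were given intratracheal LPS (E. coli O127:B8, 5.0 mg/kg in 50 μL saline) or 50 μL saline vehicle 24 h before tracer. [11C]Radioligand (16 MBq/200 μL, 0.19 nmol) in saline was injected via the tail vein. Rats were killed at 30 min (n = 4 per group). Tissues were weighed and gamma-counted, expressed as decay-corrected %ID/g.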

Liver [5] = assay: Biodistribution in LPS-treated Sprague-Dawley rat liver at 0.19 nmol, iv by gamma counting; details: in vivo; how it was run: as §2
Heart [6] = assay: Biodistribution in Sprague-Dawley rat heart at 0.19 nmol, iv by gamma counting; details: in vivo; how it was run: as §2
Pancreas = assay: Biodistribution in Sprague-Dawley rat pancreas at 0.19 nmol, iv by gamma counting; details: in vivo; how it was run: as §2
Rattus norvegicus = assay: Biodistribution in Sprague-Dawley rat small intestine at 0.19 nmol, iv by gamma counting; details: in vivo; how it was run: as §2
Blood = assay: Drug uptake in Sprague-Dawley rat cardiac blood pool at 0.15 nmol, iv up to 30 mins by PET scanning; details: in vivo, 0.5 h
How it was run: (§3)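 Isoflurane-anesthetized male Sprague-Dawley rats lay prone and received an iv bolus of [11C]radioligand in 200 μL. 3D list-mode emission scans ran 30 min from injection. Regions of interest were drawn on the organs and cardiac blood pool. Uptake was decay-corrected to injection time and expressed as SUV (normalized to injected radioactivity and body weight). Values are mean of n = 4.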

Liver [7] = assay: Drug uptake in Sprague-Dawley rat liver at 0.15 nmol, iv after 2 mins by PET scanning; details: in vivo; how it was run: as §1
Heart [8] = assay: Drug uptake in Sprague-Dawley rat heart at 0.15 nmol, iv after 27.5 mins by PET scanning; details: in vivo; how it was run: as §3

- Drug uptake (Lung): Not Active
- Drug uptake (Heart [1]): Not Active
- fold change (FC) (Liver [2]): 1.5
- remaining at 0.5 h [3]: 93.8%
- remaining at 0.5 h [4]: 23.4%
- Drug uptake (Brain): 0.02 % ID/g
- Drug uptake (Liver [5]): 1.03 % ID/g
- Drug uptake (Heart [6]): 2.1 % ID/g
- Drug uptake (Pancreas): 0.38 % ID/g
- Drug uptake (Rattus norvegicus): 1.57 % ID/g
- Drug uptake (Blood): Active
- SUV (Liver [7]): 1.6
- SUV (Heart [8]): 0.9
Structure (SMILES): CCN(Cc1ccncc1)C(=O)Cn1c(=O)n([11CH3])c2cnc(-c3ccccc3)nc21
